# Calls of active or inactive are those of the source.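 Rule for the calls, unless noted: active = viability loss from added drug above about 55%, and viability with drug at most 40%, in both replicates (limit read from the data, passing the limit was not always enough); inconclusive = both conditions met in only one replicate; inactive = neither replicate meets both conditions.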
# What was measured:
# [1] = HUVEC growth inhibition – cell-based, human, primary screen (AID 575;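 active = viability at or below 30% in both replicate assays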;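 note: 100% = median of untreated cell wells with 0.1% DMSO on each plate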); details: HUVEC proliferation, CellTiter-Glo luminescence, 72 h; at 10 µM; stronger effect = lower value
# How it was run: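 Assay system: primary human umbilical vein endothelial cells / Buffer or medium: endothelial basal medium with 2% FBS plus growth supplements / Compound dosing: one dose, 10 µM final, 0.1% DMSO / Timing: 72 h treatment at 37 °C / Signal: CTG luminescence / Benchmarks: 32 DMSO-only cell-control wells (high), 32 MePR drug-control wells (low) per plate / Plate: collagen-coated 384-well format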
# [2] = H69AR cell proliferation blockers – human, duplicate replicates, primary screen (AID 580;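 active = viability at or under a set limit in both replicates, limit being median viability minus 3 SD, cut at about 48% in these data, passing the limit was not always enough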;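 note: 100% = mean luminescence of untreated wells and 0% = no signal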); details: H69AR lung tumor cells viability, ATP luminescence, 72 h; at 10 µM; stronger effect = lower value
# [3] = MRP1 drug-resistance reversers in H69AR cells – cell-based, doxorubicin co-treatment, pilot screen (AID 601); details: CellTiter-Glo, 72 h, at 10 µM; for differential viability (reversal): stronger effect = higher value
# [4] = yeast transport mutant growth inhibition pilot in 384-well plates, post-Golgi transport modulator project (AID 636; in the data active = inhibition above about 31%); details: absorbance 615 nm, about 18 h, stronger effect = higher value
# [5] = growth suppression of yeast trafficking mutant, preliminary HTS, modulators of trafficking downstream of Golgi apparatus project, 1536-format plate, OD 615 nm (AID 637; in the data active = inhibition above about 30%); details: yeast transport mutant growth, absorbance 615 nm, 18 h; stronger effect = higher value
# [6] = H69AR cells + 2 uM doxorubicin, measured here: viability with 2 uM doxorubicin, stronger effect = lower value
# [7] = H69AR cells, compound alone cytotoxicity
Structure (SMILES),viability [1],viability [2],differential viability (reversal) ([3]; H69AR cells + 2 uM doxorubicin),"viability [3, 6]","viability [3, 7]",inhibition [4],inhibition [5]
COCC(C)NC(=O)CCS(=O)(=O)c1nc(-c2ccc(OC)cc2)cc(C(F)(F)F)n1 (centres undefined),8.82% (active),23.7% (active),-11.7% (inactive),35.3%,23.7%,-7.87% (inactive),-0.63% (inactive)
CCOC(=O)c1cc2oc(C)cc2n1CC(=O)OC1CCCCC1,90.9% (inactive),87.3% (inactive),0.485% (inactive),86.8%,87.3%,-2.73% (inactive),5.24% (inactive)
CC[C@H]1CN2CCc3cc(OC)c(OC)cc3[C@@H]2C[C@@H]1C[C@H]1NCCc2cc(OC)c(OC)cc21,11% (active),,10.2% (inactive),13.3%,23.5%,-1.69% (inactive),2.17% (inactive)
CCNc1nc(NC(C)C)nc(N(C#N)CCOc2ccc(Cl)cc2Cl)n1,48.8% (inactive),,20.4% (inactive),33.2%,53.6%,16.2% (inactive),-3.81% (inactive)
COC(=O)c1ccc(NC2(C#N)C(=O)Nc3ccccc32)cc1 (centres undefined),69.2% (inactive),,-16.1% (inactive),58.2%,42.1%,-5.33% (inactive),3.97% (inactive)
CN(C)c1ccc(/C=C/C(O)=C2/C(=O)N(C)C3(C)CC2c2ccccc2O3)cc1 (centres undefined),55.4% (inactive),,-7.07% (inactive),44.6%,37.5%,-2.47% (inactive),-12.7% (inactive)
CCCn1c(N2CCN(CC(=O)NCc3cccs3)CC2)nc2ccccc21,97.6% (inactive),,-0.505% (inactive),60.4%,59.9%,-4.47% (inactive),6.03% (inactive)
COc1ccc(CCN2CCC(Nc3nc4ccccc4n3Cc3ccc(F)cc3)CC2)cc1,1.47% (active),,0.16% (inactive),0.36%,0.52%,,
CC(C)Cn1c(N)c(C(=O)NCCN2CCOCC2)c2nc3ccccc3nc21,52.3% (inactive),,-23.6% (inactive),79.3%,55.7%,-5.2% (inactive),3.65% (inactive)
NC(=O)SCC(=O)Nc1cccc(Cl)c1,58.4% (inactive),,9.55% (inactive),56.8%,66.4%,-5.19% (inactive),2.06% (inactive)
COc1cccc2c1C(=O)c1c(O)c3c(c(O)c1C2=O)C[C@@](O)(C(=O)CO)C[C@@H]3O[C@H]1C[C@H](N)[C@H](O)[C@H](C)O1,22.1% (active),,-7.64% (inactive),25.6%,18%,0.26% (inactive),3% (inactive)
N#CC(C(=O)NCCc1ccccc1)c1nc2ccccc2nc1N1CCOCC1 (centres undefined),82.7% (inactive),,-3.4% (inactive),62.6%,59.2%,-0.53% (inactive),-5.71% (inactive)
Cn1cc(-c2nc3ccccc3[nH]2)c2ccccc21,81% (inactive),,-9.86% (inactive),72%,62.2%,-7.33% (inactive),-0.63% (inactive)
O=c1[nH]c2ccccc2n1CCCN1CCN(C(c2ccccc2)c2ccccc2)CC1,75.3% (inactive),,-29.9% (inactive),41.1%,11.2%,,
c1ccc(-n2ncc3c(NCc4cccs4)ncnc32)cc1,79% (inactive),,-10.5% (inactive),52.3%,41.8%,-7.73% (inactive),2.22% (inactive)
CCOC(=O)C1=C(Cn2cnc3ccccc32)NC(=O)NC1c1cc(C)ccc1C (centres undefined),93.7% (inactive),,-17.6% (inactive),60.1%,42.5%,-1.71% (inactive),1.43% (inactive)
COC(=O)C(F)(F)Sc1c(C)[nH]c2ccccc12,,92.2% (inactive),1.54% (inactive),90.6%,92.2%,-2.37% (inactive),-1.43% (inactive)
COc1ccc(Cn2c(C)nc3c(c2=O)c2nc4ccccc4nc2n3Cc2ccco2)cc1,62% (inactive),,3.86% (inactive),30.8%,34.6%,-1.71% (inactive),5.56% (inactive)
COc1cccc2c1C(=O)c1c(O)c3c(c(O)c1C2=O)C[C@@](O)(C(C)=O)C[C@@H]3O[C@H]1C[C@H](N)[C@H](O)[C@H](C)O1,5.46% (active),,,,,-2.73% (inactive),-0.17% (inactive)
CC(NCCC(c1ccccc1)c1ccccc1)c1ccccc1 (centres undefined),2.03% (active),,-0.87% (inactive),2.41%,1.54%,3.77% (inactive),-5.67% (inactive)
CCOC(=O)c1cc2sccc2n1CC(=O)Nc1ccc2c(c1)OCCO2,87.4% (inactive),,7.47% (inactive),65.2%,72.6%,-6.1% (inactive),0.95% (inactive)
CSc1nnc2c3ccccc3n(Cc3ccccc3)c2n1,,31.6% (active),1.23% (inactive),30.3%,31.6%,-2.37% (inactive),2.54% (inactive)
CC(C)(C)n1nnnc1CN(Cc1ccco1)Cc1cc2cc3c(cc2[nH]c1=O)OCO3,78% (inactive),,-8.75% (inactive),68%,59.3%,-8% (inactive),0.16% (inactive)
O=S(=O)(Cc1ccc(Cl)cc1)Nc1ccc2c(c1)OCO2,,104% (inactive),17.3% (inactive),86.8%,104%,-0.53% (inactive),4.29% (inactive)

# From PubChem BioAssay
